Hits are enriched below; roughly 2% of the tested compounds scored in any of these assays.
CSN inh – inhibitors of CSN-mediated cullin deneddylation, primary screen, biochemical, fluorescence polarization, uHTS; 0.38% of 360,000 active; inhibition, % at 12.5 µM; COP9 signalosome complex subunit 5 (Homo sapiens), Q92905; Purified CSN, SCF-Nedd8-OG deneddylation;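 active = pattern-corrected inhibition above about 35%, with an unprinted fluorescence ratio check between 0.5 and 1.5, limit read from the data, passing the limit was not always enough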;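 note: 0% = enzyme with substrate and 100% = substrate without enzyme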
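Assay system: purified human Csn5 enzyme expressed in HEK293T cells; Input: 0.24 nM Csn5 enzyme, final concentration; Reagent: 10 nM SCFSkp2-Nedd8OG; Compound dosing: 12.5 µM single point; Times: reaction 90 min, room temperature; Technique: fluorescence polarization readout.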
SUMO1 PPI mod – modulators of SUMO1 protein-protein interactions, primary screen, biochemical, uHTS; 0.33% of 360,000 active; AID 602429, 2012; SUMO1 binding to a labelled peptide, TR-FRET, 1 h; inhibition, % at 20 µM; in the data active = inhibition above about 37%
Target sequence (P63165 whole entry, looked up): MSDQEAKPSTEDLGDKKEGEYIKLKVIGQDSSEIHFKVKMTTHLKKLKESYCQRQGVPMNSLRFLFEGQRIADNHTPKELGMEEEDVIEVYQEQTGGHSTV
DNMT1 block – human DNMT1 methyltransferase inhibitors, primary screen, biochemical, molecular beacon, fluorescence, HinP1I cleavage, uHTS; DNA (cytosine-5)-methyltransferase 1 (Homo sapiens), P26358; inhibition (reported as % activation of signal), % at 10 µM; 0.83% of 360,000 active; AID 588458, 2011; in the data active = inhibition above about 50%
STEP block – STEP phosphatase inhibitors, primary screen, biochemical, fluorescence intensity, uHTS; recombinant STEP, OMFP fluorogenic substrate; inhibition, % at 20 µM; 0.25% of 360,000 active;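 active = inhibition at 20 µM, scaled per plate between control wells, above about 37%, limit read from the data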;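 note: 0% = DMSO with enzyme and substrate and 100% = substrate only without enzyme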
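Also added – OMFP at 25 µM · Test system – STEP tyrosine phosphatase · Technique – FITC-channel fluorescence of OMFP product · Schedule – 20 min at room temperature, dark · Evaluation – control-normalized % inhibition with plate pattern correction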
LMPTP block – LMPTP phosphatase inhibitors, primary screen, biochemical, fluorescence intensity, uHTS | Low molecular weight phosphotyrosine protein phosphatase (Homo sapiens), P24666 | recombinant LMPTP-A, OMFP fluorogenic substrate | inhibition, % at 20 µM | 0.22% of 360,000 active | AID 651560, 2012;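 active = compounds that cut the enzyme signal by at least half of the control window in the single-dose screen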;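 note: plate controls were DMSO wells with enzyme plus substrate for no effect and substrate without enzyme for full effect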
Target sequence (P24666 whole entry, looked up): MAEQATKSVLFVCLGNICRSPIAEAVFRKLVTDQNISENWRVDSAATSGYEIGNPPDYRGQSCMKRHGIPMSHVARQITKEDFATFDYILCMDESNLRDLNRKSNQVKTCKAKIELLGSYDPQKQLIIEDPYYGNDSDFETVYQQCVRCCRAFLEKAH
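Material: LMPTP-A; amount: 0.625 nM enzyme; doses: single 20 µM dose; times: reaction 50 min, room temperature, dark; technique: fluorescence intensity of OMFP turnover product; benchmarks: no-enzyme and uninhibited controls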
Scp1 inh – Scp-1 phosphatase inhibitors, primary screen, biochemical, colorimetric, uHTS | Recombinant Scp1, phosphopeptide, malachite green phosphate absorbance | inhibition, % at 20 µM | 0.88% of 340,000 active | AID 493091, 2011;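 active = inhibition above about 50% at 20 µM, limit read from the data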;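 note: plate controls were DMSO wells with enzyme for no effect and wells lacking enzyme for full effect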
Target sequence (Q9GZU7 76-261 limits assumed): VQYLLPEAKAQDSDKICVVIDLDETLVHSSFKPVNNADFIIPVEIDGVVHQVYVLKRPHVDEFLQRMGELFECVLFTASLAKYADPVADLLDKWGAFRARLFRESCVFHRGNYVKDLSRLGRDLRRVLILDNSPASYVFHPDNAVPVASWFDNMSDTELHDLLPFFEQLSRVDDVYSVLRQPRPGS
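Test system: SCP-1 catalytic domain; Buffer or medium: Acidic Tris acetate buffer with magnesium and detergent; Also added: Phosphorylated 17-residue peptide substrate; Compound: single 20 µM dose, 1% DMSO; Schedule: enzyme reaction 45 min at room temperature, colour 5 min, stabilisation 30 min; Signal: Phosphate-binding colour reagent, absorbance read at 630 nm.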
* hit, by the source's call.

For O=C(/C=C/c1cc[n+](CC(=O)c2ccc3cccc4c3c2CC4)cc1)c1ccc2cccc3c2c1CC3 the results were CSN inh 113.1*, SUMO1 PPI mod 131.6*, DNMT1 block 102.3*, STEP block 19.2, LMPTP block 54.4* and Scp1 inh 17.4.
`O=C(OCC(=O)c1ccc[nH]1)c1cncc(Br)c1` gave CSN inh 1.7, SUMO1 PPI mod 2.7, DNMT1 block 15.7, STEP block -4.7, LMPTP block 1.4 and Scp1 inh 3.2.
Screening N#Cc1sc2nc(-c3ccccc3)cc(-c3ccco3)c2c1N returned CSN inh 40.1*, SUMO1 PPI mod 64.2*, DNMT1 block 27.2, STEP block 3.2, LMPTP block 9.2 and Scp1 inh 49.3.
`Cn1c(=O)c2c(-c3ccccc3)n(-c3cccc(O)c3)cc2n(C)c1=O` gave CSN inh -2.5, SUMO1 PPI mod -16.7, DNMT1 block -11.3, STEP block -2.4 and LMPTP block -0.5.
O=C(COc1c(F)c(F)cc(F)c1F)NNC(=O)CC1CCS(=O)(=O)C1 (stereo not drawn) was read as CSN inh 5.6, SUMO1 PPI mod -2.9, DNMT1 block 1.6, STEP block 0.7, LMPTP block -0.3 and Scp1 inh 1.8.
`C/C(=N\O)C(C)Oc1ccc(Cl)cc1` (stereo not drawn) gave CSN inh -14.2, SUMO1 PPI mod -3.0, DNMT1 block -1.2, STEP block -2.6, LMPTP block 0.2 and Scp1 inh -4.5.
`O=C1/C(=C\c2cc(Cl)c(O)c(Cl)c2)SC(=S)N1Cc1ccccc1` gave CSN inh -72.3, SUMO1 PPI mod 36.8, DNMT1 block 59.4*, STEP block -150.7, LMPTP block -0.3 and Scp1 inh 17.1.
Screening COc1ccc(C(=O)NC(=S)Nc2cccc3ncccc23)cc1[N+](=O)[O-] returned CSN inh 3.7, SUMO1 PPI mod 55.8*, DNMT1 block -8.8, STEP block 3.4, LMPTP block 12.9 and Scp1 inh -10.5.
For COC(=O)c1ccccc1NC(=O)CN1CCC(n2nnc3cc(F)ccc32)CC1 the results were CSN inh -5.5, SUMO1 PPI mod -1.6, DNMT1 block 5.8, STEP block 3.4, LMPTP block -0.5 and Scp1 inh -0.7.
For CN(C(=O)COC(=O)CNC(=O)C12CC3CC(CC(C3)C1)C2)C1CCS(=O)(=O)C1 (stereo not drawn) the results were CSN inh -1.8, SUMO1 PPI mod -3.0, DNMT1 block 1.0, STEP block 0.4, LMPTP block -2.1 and Scp1 inh 6.6.
`CC1CCCCC1NC(=O)COc1ncnc2sccc12` (stereo not drawn) gave CSN inh 7.1, SUMO1 PPI mod 1.6, DNMT1 block 1.5, STEP block 0.8, LMPTP block -0.4 and Scp1 inh -0.7.
CCCCCCCCO was read as CSN inh 3.7, SUMO1 PPI mod -2.6, DNMT1 block 0.3, STEP block 2.5, LMPTP block -1.0 and Scp1 inh -6.3.
`Cc1ccc(C)c(C(=O)CN2Cc3ccccc3C2=O)c1` gave CSN inh -1.8, SUMO1 PPI mod 45.8*, DNMT1 block 0.4, STEP block -0.3, LMPTP block -0.2 and Scp1 inh -8.9.
`COc1ccc(CNC2CC(C)N(C)CC2C)cc1OC` (stereo not drawn) gave CSN inh 2.6, SUMO1 PPI mod 20.5, DNMT1 block 0.8, STEP block -2.8, LMPTP block 53.0* and Scp1 inh -2.4.

Screens (PubChem)
